Experimental data from ChEMBL document CHEMBL5247578, “Effective synthesis of benzimidazoles-imidazo[1,2-a]pyrazine conjugates: A comparative study of mono-and bis-benzimidazoles for antitumor activity” (Eur J Med Chem, 2019).

Legend:
HT-29 = experiment: Antiproliferative activity against human HT-29 cells assessed as cell growth inhibition at 10 uM incubated for 48 hrs by sulforhodamine B assay relative to control; format: functional
Method in brief: (§1)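 NCI-60 single-dose screen at 10^-5 M. Cells grown in RPMI 1640 with 5% FBS and 2 mM L-glutamine, plated at 5,000–40,000 cells/well, and preincubated 24 h. Drug (DMSO stock) added and incubated 48 h at 37 °C, 5% CO2. Adherent cells fixed with cold TCA, stained with 0.4% SRB in 1% acetic acid, dye solubilized in 10 mM trizma base, A515 read. Percent growth taken against time-zero and untreated control.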

MOLT-4 = experiment: Antiproliferative activity against human MOLT-4 cells assessed as cell growth inhibition at 10 uM incubated for 48 hrs by sulforhodamine B assay relative to control; format: functional; method in brief: as §1
NCI-H23 = experiment: Antiproliferative activity against human NCI-H23 cells assessed as cell growth inhibition at 10 uM incubated for 48 hrs by sulforhodamine B assay relative to control; format: functional; method in brief: as §1
U-251 = experiment: Antiproliferative activity against human U-251 cells assessed as cell growth inhibition at 10 uM incubated for 48 hrs by sulforhodamine B assay relative to control; format: functional; method in brief: as §1
PC-3 = experiment: Antiproliferative activity against human PC-3 cells assessed as cell growth inhibition at 10 uM incubated for 48 hrs by sulforhodamine B assay relative to control; format: functional; method in brief: as §1
SK-MEL-5 = experiment: Antiproliferative activity against human SK-MEL-5 cells assessed as cell growth inhibition at 10 uM incubated for 48 hrs by sulforhodamine B assay relative to control; format: functional; method in brief: as §1
UO-31 = experiment: Antiproliferative activity against human UO-31 cells assessed as cell growth inhibition at 10 uM incubated for 48 hrs by sulforhodamine B assay relative to control; format: functional; method in brief: as §1
DU-145 = experiment: Antiproliferative activity against human DU-145 cells assessed as cell growth inhibition at 10 uM incubated for 48 hrs by sulforhodamine B assay relative to control; format: functional
Method in brief: (§2)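 NCI-60 one-dose prescreen at 10^-5 M. Cells grown in RPMI 1640 with 5% FBS and 2 mM glutamine, preincubated 24 h, then exposed 48 h at 37 °C. Adherent lines TCA-fixed, SRB-stained, A515 read. Growth percent relative to time-zero and control; negative values mean cell kill.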

SN12C = experiment: Antiproliferative activity against human SN12C cells assessed as cell growth inhibition at 10 uM incubated for 48 hrs by sulforhodamine B assay relative to control; format: functional; method in brief: as §1
MDA-MB-231 = experiment: Antiproliferative activity against human MDA-MB-231 cells assessed as cell growth inhibition at 10 uM incubated for 48 hrs by sulforhodamine B assay relative to control; format: functional; method in brief: as §1
LOX IMVI = experiment: Antiproliferative activity against human LOX IMVI cells assessed as cell growth inhibition at 10 uM incubated for 48 hrs by sulforhodamine B assay relative to control; format: functional; method in brief: as §1
A549 = experiment: Antiproliferative activity against human A549 cells assessed as cell growth inhibition at 10 uM incubated for 48 hrs by sulforhodamine B assay relative to control; format: functional
Method in brief: (§3)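 Single-dose NCI-60 prescreen at 10^-5 M. Cells in RPMI 1640 with 5% FBS and 2 mM L-glutamine, seeded 5,000–40,000 cells/well with 24 h preincubation, then drug exposure for 48 h at 37 °C under 5% CO2. Growth read by SRB staining of TCA-fixed cells at 515 nm against time-zero and untreated controls. Negative growth values denote cell kill.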

K562 = experiment: Antiproliferative activity against human K562 cells assessed as cell growth inhibition at 10 uM incubated for 48 hrs by sulforhodamine B assay relative to control; format: functional; method in brief: as §1
OVCAR-8 = experiment: Antiproliferative activity against human OVCAR-8 cells assessed as cell growth inhibition at 10 uM incubated for 48 hrs by sulforhodamine B assay relative to control; format: functional; method in brief: as §1
786-0 = experiment: Antiproliferative activity against human 786-0 cells assessed as cell growth inhibition at 10 uM incubated for 48 hrs by sulforhodamine B assay relative to control; format: functional; method in brief: as §3
HOP-92 = experiment: Antiproliferative activity against human HOP-92 cells assessed as cell growth inhibition at 10 uM incubated for 48 hrs by sulforhodamine B assay relative to control; format: functional; method in brief: as §2
SNB-75 = experiment: Antiproliferative activity against human SNB-75 cells assessed as cell growth inhibition at 10 uM incubated for 48 hrs by sulforhodamine B assay relative to control; format: functional; method in brief: as §1
HCT-15 = experiment: Antiproliferative activity against human HCT-15 cells assessed as cell growth inhibition at 10 uM incubated for 48 hrs by sulforhodamine B assay relative to control; format: functional; method in brief: as §2
SR = experiment: Antiproliferative activity against human SR cells assessed as cell growth inhibition at 10 uM incubated for 48 hrs by sulforhodamine B assay relative to control; format: functional; method in brief: as §1
NCI-H522 = experiment: Antiproliferative activity against human NCI-H522 cells assessed as cell growth inhibition at 10 uM incubated for 48 hrs by sulforhodamine B assay relative to control; format: functional; method in brief: as §1
KM12 = experiment: Antiproliferative activity against human KM12 cells assessed as cell growth inhibition at 10 uM incubated for 48 hrs by sulforhodamine B assay relative to control; format: functional; method in brief: as §1
HCT-116 = experiment: Antiproliferative activity against human HCT-116 cells assessed as cell growth inhibition at 10 uM incubated for 48 hrs by sulforhodamine B assay relative to control; format: functional; method in brief: as §2
HL-60 = experiment: Antiproliferative activity against human HL-60 cells assessed as cell growth inhibition at 10 uM incubated for 48 hrs by sulforhodamine B assay relative to control; format: functional; method in brief: as §2
[1] = n-Octanol/phosphate buffer partition coefficient, logP of the compound at pH 7.4 incubated for 85 mins by shake-flask method; format: physicochemical
Method in brief: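 Octanol–water partition by shake-flask: n-octanol with 0.15 M phosphate buffer pH 7.4 at 10:1 volumes. Buffer-phase absorbance read before mixing, then shaken 50 min and centrifuged at 2500 rpm for 35 min. Buffer absorbance read again; P = (Ai−Af)/Af × Vw/Vo.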

NCI-H226 = experiment: Antiproliferative activity against human NCI-H226 cells assessed as cell growth inhibition at 10 uM incubated for 48 hrs by sulforhodamine B assay relative to control; format: functional; method in brief: as §1
A498 = experiment: Antiproliferative activity against human A498 cells assessed as cell growth inhibition at 10 uM incubated for 48 hrs by sulforhodamine B assay relative to control; format: functional; method in brief: as §3
MDA-MB-468 = experiment: Antiproliferative activity against human MDA-MB-468 cells assessed as cell growth inhibition at 10 uM incubated for 48 hrs by sulforhodamine B assay relative to control; format: functional; method in brief: as §1
T47D = experiment: Antiproliferative activity against human T47D cells assessed as cell growth inhibition at 10 uM incubated for 48 hrs by sulforhodamine B assay relative to control; format: functional; method in brief: as §1
BT-549 = experiment: Antiproliferative activity against human BT-549 cells assessed as cell growth inhibition at 10 uM incubated for 48 hrs by sulforhodamine B assay relative to control; format: functional; method in brief: as §3
NCI-H460 = experiment: Antiproliferative activity against human NCI-H460 cells assessed as cell growth inhibition at 10 uM incubated for 48 hrs by sulforhodamine B assay relative to control; format: functional; method in brief: as §1
CCRF-CEM = experiment: Antiproliferative activity against human CCRF-CEM cells assessed as cell growth inhibition at 10 uM incubated for 48 hrs by sulforhodamine B assay relative to control; format: functional; method in brief: as §3
UACC-62 = experiment: Antiproliferative activity against human UACC-62 cells assessed as cell growth inhibition at 10 uM incubated for 48 hrs by sulforhodamine B assay relative to control; format: functional; method in brief: as §1
RPMI-8226 = experiment: Antiproliferative activity against human RPMI-8226 cells assessed as cell growth inhibition at 10 uM incubated for 48 hrs by sulforhodamine B assay relative to control; format: functional; method in brief: as §1
MCF7 = experiment: Antiproliferative activity against human MCF7 cells assessed as cell growth inhibition at 10 uM incubated for 48 hrs by sulforhodamine B assay relative to control; format: functional; method in brief: as §1
SF-268 = experiment: Antiproliferative activity against human SF-268 cells assessed as cell growth inhibition at 10 uM incubated for 48 hrs by sulforhodamine B assay relative to control; format: functional; method in brief: as §1
ACHN = experiment: Antiproliferative activity against human ACHN cells assessed as cell growth inhibition at 10 uM incubated for 48 hrs by sulforhodamine B assay relative to control; format: functional; method in brief: as §3
EKVX = experiment: Antiproliferative activity against human EKVX cells assessed as cell growth inhibition at 10 uM incubated for 48 hrs by sulforhodamine B assay relative to control; format: functional; method in brief: as §2
NCI-H322M = experiment: Antiproliferative activity against human NCI-H322M cells assessed as cell growth inhibition at 10 uM incubated for 48 hrs by sulforhodamine B assay relative to control; format: functional; method in brief: as §1
SNB-19 = experiment: Antiproliferative activity against human SNB-19 cells assessed as cell growth inhibition at 10 uM incubated for 48 hrs by sulforhodamine B assay relative to control; format: functional; method in brief: as §1

## c1csc(-c2cn3ccnc3c(-c3ccc4ncn(C5CCCCC5)c4c3)n2)c1
HT-29
  inhibition at 10 µM: 0.09%
MOLT-4
  inhibition at 10 µM: 30.8%
NCI-H23
  inhibition at 10 µM: 5.95%
U-251
  inhibition at 10 µM: 3.92%
PC-3
  inhibition at 10 µM: 49.1%
SK-MEL-5
  inhibition at 10 µM: 8.05%
UO-31
  inhibition at 10 µM: 10.9%
DU-145
  inhibition at 10 µM: 5.07%
SN12C
  inhibition at 10 µM: 2.84%
MDA-MB-231
  inhibition at 10 µM: 10.8%
LOX IMVI
  inhibition at 10 µM: 1.07%
A549
  inhibition at 10 µM: 5.33%
K562
  inhibition at 10 µM: 26.9%
OVCAR-8
  inhibition at 10 µM: 9.34%
786-0
  inhibition at 10 µM: 4.1%
HOP-92
  inhibition at 10 µM: 32.5%
SNB-75
  inhibition at 10 µM: 8.13%
HCT-15
  inhibition at 10 µM: 2.33%
SR
  inhibition at 10 µM: 27.2%
NCI-H522
  inhibition at 10 µM: 13.2%
KM12
  inhibition at 10 µM: 4.89%
HCT-116
  inhibition at 10 µM: 21.1%
HL-60
  inhibition at 10 µM: 26.6%
[1]
  logD at 1.417 h: 1.38
NCI-H226
  inhibition at 10 µM: 17.1%
A498
  inhibition at 10 µM: 25%
MDA-MB-468
  inhibition at 10 µM: 15.1%
T47D
  inhibition at 10 µM: 70.3%
BT-549
  inhibition at 10 µM: 12.2%
NCI-H460
  inhibition at 10 µM: 1.3%
CCRF-CEM
  inhibition at 10 µM: 46.4%
UACC-62
  inhibition at 10 µM: 24.8%
RPMI-8226
  inhibition at 10 µM: 52.3%

## CCc1ccc(-c2cn3ccnc3c(-c3ccc4ncn(C5CCCCC5)c4c3)n2)cc1
[1]
  logD at 1.417 h: 1.66

## FC(F)(F)c1cccc(-c2cn3ccnc3c(-c3ccc4ncn(C5CCCCC5)c4c3)n2)c1
HT-29
  inhibition at 10 µM: 6.41%
MOLT-4
  inhibition at 10 µM: 32.9%
U-251
  inhibition at 10 µM: 5.93%
PC-3
  inhibition at 10 µM: 36.5%
MCF7
  inhibition at 10 µM: 19.9%
SK-MEL-5
  inhibition at 10 µM: 4.32%
UO-31
  inhibition at 10 µM: 22.5%
SF-268
  inhibition at 10 µM: 3.3%
SN12C
  inhibition at 10 µM: 8.3%
ACHN
  inhibition at 10 µM: 0.3%
MDA-MB-231
  inhibition at 10 µM: 21.8%
EKVX
  inhibition at 10 µM: 4.79%
NCI-H322M
  inhibition at 10 µM: 5.83%
LOX IMVI
  inhibition at 10 µM: 3.45%
A549
  inhibition at 10 µM: 5.15%
K562
  inhibition at 10 µM: 21.5%
OVCAR-8
  inhibition at 10 µM: 10.1%
HOP-92
  inhibition at 10 µM: 8.38%
SNB-75
  inhibition at 10 µM: 4.58%
HCT-15
  inhibition at 10 µM: 0.36%
SR
  inhibition at 10 µM: 15.6%
NCI-H522
  inhibition at 10 µM: 10.7%
KM12
  inhibition at 10 µM: 1.25%
HCT-116
  inhibition at 10 µM: 17.6%
HL-60
  inhibition at 10 µM: 1.06%
SNB-19
  inhibition at 10 µM: 2.24%
[1]
  logD at 1.417 h: 1.72
NCI-H226
  inhibition at 10 µM: 1.55%
T47D
  inhibition at 10 µM: 52.1%
NCI-H460
  inhibition at 10 µM: 4.38%
CCRF-CEM
  inhibition at 10 µM: 27.3%
UACC-62
  inhibition at 10 µM: 4.33%
RPMI-8226
  inhibition at 10 µM: 32.1%

## Cc1cccc(-c2cn3ccnc3c(-c3ccc4ncn(C5CCCCC5)c4c3)n2)c1
[1]
  logD at 1.417 h: 1.87
